Measured values published in ChEMBL document CHEMBL1129933, “Tyrosine kinase inhibitors. 6. Structure-activity relationships among N- and 3-substituted 2,2'-diselenobis(1H-indoles) for inhibition of protein tyrosine kinases and comparative in vitro and in vivo studies against selected sulfur congeners” (J Med Chem, 1997).

Experiments:
MCF7 [1] = test: In vivo activity against human MCF-7 xenograft, weight change after 12.0 mg/kg ip dose for 5-11 days; type: functional; details: route intraperitoneal
Procedure, shortened: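 MCF-7 breast carcinoma xenografts were serially passaged in nude mice (NCr nu/nu) and implanted in randomized 18-22 g mice on day 0. Dosing was ip bolus, either daily or q4h ×3 daily, with vehicle of distilled H2O or 10% DMA in 50 mM lactic acid buffer, pH 4.0. Weight change was taken as the maximum treatment-related loss.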

M5076 = test: In vivo activity against murine M5076 sarcoma, weight change after 3.0 mg/kg ip dose at 4 hour intervals 3x a day for 9 days; type: functional, Mus musculus; details: route intraperitoneal
Procedure, shortened: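 M5076 sarcoma was serially transplanted in C57BL/6 mice and tested in B6C3F1 mice (18-22 g) given ip q4h ×3 daily for 9 days. Weight change was taken as the maximum treatment-related weight loss in the growth-delay assay.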

MCF7 [2] = test: In vivo activity against human MCF-7 xenograft, net cell kill at 3.0 mg/kg administered intraperitoneally at 4 hour intervals 3x a day for 5-11 days; type: functional; details: route intraperitoneal
Procedure, shortened: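 Nude mice (NCr nu/nu), 18-22 g, randomized and implanted on day 0 with serially passaged MCF-7 tumor (sc fragments in right axilla or ip cells). Compound was given ip bolus q4h ×3 daily, by average cage weight. Vehicle was distilled H2O or 10% DMA in 50 mM lactic acid, pH 4.0. Net cell kill = log tumor-burden reduction between first and last treatments.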

[3] = target: T1, Epidermal growth factor receptor (Homo sapiens, UniProt P00533); test: Inhibition of epidermal growth factor receptor (EGFr)
MCF7 [4] = test: In vivo activity against human MCF-7 xenograft, tumor growth delay (T-C) at 12.0 mg/kg ip dose for 5-11 days; details: route intraperitoneal
B16 [5] = test: In vivo activity against murine B16 melanoma, weight change after 0.75 mg/kg ip dose at 4 hour intervals 3x a day for 9 days; type: functional, Mus musculus; details: route intraperitoneal
Procedure, shortened: (§1)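 Murine tumours were maintained by serial transplantation (~30 mg fragments every 2 weeks): B16 in C57BL/6 and colon 26 in BALB/c. They were tested in F1 hosts, B6C3F1 for B16 and CD2F1 for colon 26, weighing 18-22 g. Treatment was ip daily or q4h ×3 for 9 days. Weight change was the difference between mean group weights on the last and first treatment days, from life-span assays.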

[6] = target: T1, Epidermal growth factor receptor; test: Inhibition of epidermal growth factor receptor (EGFr) using peptide substrate
Procedure, shortened: (§2)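 EGFr came from membrane vesicles shed by human A431 carcinoma cells. Activity was measured as 32P-phosphate transfer from ATP into a TCA-precipitable glutamate/tyrosine (4:1) random copolymer. ATP or peptide polymer substrate was varied. Ki was obtained by nonlinear regression with Cleland's equations, comparing slope and intercept determinations to assign the inhibition type.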

B16 [7] = test: In vivo activity against murine B16 melanoma, weight change after 3.0 mg/kg i.p. dose for 9 days; type: functional, Mus musculus; details: route intraperitoneal; procedure, shortened: as §1
Colon 26 [8] = test: In vivo activity against murine colon 26, percent treated/control tumor mass at 1.5 mg/kg ip dose for 9 days; type: functional, Mus musculus; details: route intraperitoneal; procedure, shortened: as §1
B16 [9] = test: In vivo activity against murine B16 melanoma, net cell kill at 0.75 mg/kg administered intraperitoneally at 4 hour intervals 3x a day for 9 days; type: functional, Mus musculus; details: route intraperitoneal
Procedure, shortened: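 Tumors were passaged in C57BL/6 mice; B6C3F1 mice (18-22 g, randomized) were implanted on day 0 ip with counted tumor cells or sc with fragments. Dosing was ip bolus, daily or q4h ×3 daily, by average cage weight. Vehicle was distilled H2O or 10% DMA in 50 mM lactic acid buffer, pH 4.0. Net cell kill = log reduction in tumor burden between first and last treatments.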

Colon 26 [10] = test: In vivo activity against murine colon 26, net cell kill at 0.75 mg/kg ip dose at 4 hour intervals 3x a day for 9 days; type: functional, Mus musculus; details: route intraperitoneal
Procedure, shortened: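 Colon 26 was passaged in BALB/c mice; tested in CD2F1 mice (18-22 g, randomized) implanted on day 0 ip with counted cells or sc with fragments. Dosing was ip bolus, daily or q4h ×3 daily, by average cage weight. Vehicle was distilled H2O or 10% DMA in 50 mM lactic acid, pH 4.0. Net cell kill = log tumor-burden reduction between first and last treatments.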

[11] = target: T1, Epidermal growth factor receptor; test: Inhibition of epidermal growth factor receptor (EGFr) using ATP substrate; procedure, shortened: as §2

T1 sequence (P00533 whole entry): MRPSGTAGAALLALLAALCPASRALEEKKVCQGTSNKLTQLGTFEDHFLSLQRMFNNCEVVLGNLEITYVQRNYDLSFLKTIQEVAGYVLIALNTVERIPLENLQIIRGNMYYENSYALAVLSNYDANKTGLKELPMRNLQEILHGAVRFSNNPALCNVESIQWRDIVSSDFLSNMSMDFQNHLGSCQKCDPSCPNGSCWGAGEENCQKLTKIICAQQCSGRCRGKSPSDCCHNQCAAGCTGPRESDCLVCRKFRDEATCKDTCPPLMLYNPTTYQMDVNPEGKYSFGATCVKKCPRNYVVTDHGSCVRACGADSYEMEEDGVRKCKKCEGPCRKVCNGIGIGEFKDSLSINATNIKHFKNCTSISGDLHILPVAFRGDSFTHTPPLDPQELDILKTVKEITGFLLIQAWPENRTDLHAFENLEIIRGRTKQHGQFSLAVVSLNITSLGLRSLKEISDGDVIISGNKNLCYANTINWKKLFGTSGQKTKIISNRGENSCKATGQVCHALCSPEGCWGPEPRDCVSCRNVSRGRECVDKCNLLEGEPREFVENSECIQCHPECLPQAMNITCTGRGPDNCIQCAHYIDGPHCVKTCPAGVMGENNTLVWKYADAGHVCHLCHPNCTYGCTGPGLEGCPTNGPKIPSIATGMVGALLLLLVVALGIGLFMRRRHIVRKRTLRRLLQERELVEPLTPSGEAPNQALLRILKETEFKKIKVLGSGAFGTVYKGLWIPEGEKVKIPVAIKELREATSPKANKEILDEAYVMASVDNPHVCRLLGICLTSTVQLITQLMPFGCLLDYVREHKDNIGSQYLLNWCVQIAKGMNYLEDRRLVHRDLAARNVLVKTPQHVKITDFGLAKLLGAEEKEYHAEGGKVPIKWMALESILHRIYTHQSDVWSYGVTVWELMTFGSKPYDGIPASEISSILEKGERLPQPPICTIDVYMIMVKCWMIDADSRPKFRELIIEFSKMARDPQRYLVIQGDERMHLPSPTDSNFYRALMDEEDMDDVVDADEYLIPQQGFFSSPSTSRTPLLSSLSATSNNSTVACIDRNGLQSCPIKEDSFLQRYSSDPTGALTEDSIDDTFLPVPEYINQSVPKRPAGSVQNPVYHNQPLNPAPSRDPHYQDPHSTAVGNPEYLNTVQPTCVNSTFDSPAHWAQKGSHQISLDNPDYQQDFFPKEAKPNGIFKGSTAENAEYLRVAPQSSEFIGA

SMILES: NC(Cc1c(SSc2[nH]c3ccccc3c2CC(N)C(=O)NCc2ccccc2)[nH]c2ccccc12)C(=O)NCc1ccccc1 (configuration not stated)
- Weight change (MCF7 [1]): -0.4 g
- Weight change (M5076): -0.5 g
- Net cell kill (MCF7 [2]): -1.2 log10
- IC50 [3]: 7.4 µM
- T-C (MCF7 [4]): 0 days
- Weight change (B16 [5]): 1.1 g
- Ki [6]: 21.2 µM
- Weight change (B16 [7]): 1.4 g
- T/C (Colon 26 [8]): 115%
- Net cell kill (B16 [9]): -1.3 log10
- Net cell kill (Colon 26 [10]): -0.2 log10
- Ki [11]: 19.4 µM
